This is an account of results in ChEMBL document CHEMBL4342502, “Synthesis and Antichlamydial Activity of Molecules Based on Dysregulators of Cylindrical Proteases” (J Med Chem, 2020).

For data set [1], the system named is Staphylococcus aureus. The experiment in a line: Antibacterial activity against methicillin-resistant Staphylococcus aureus ATCC 43300 assessed as bacterial growth inhibition at 32 ug/ml measured after 16 hrs by broth microdilution method. It is filed as functional, organism-based.
For data set [2], the system named is Chlamydia trachomatis. Put plainly: Activation of recombinant Chlamydia trachomatis Serovar LGV-L2 C-terminal 6xhis-tagged ClpP1 expressed in Escherichia coli assessed as induction of casein degradation at 0.1 to 1 uM using FITC-labelled casein as substrate pretreated with enzyme for 30 mins followed by substrate addition and measured every 3 mins for 3 hrs in absence chaperone by fluorescence based tecan-plate reader assay. The procedure, abridged:
(§1)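 Recombinant C-terminal His6-tagged ClpP, expressed in a clpAPX-null E. coli strain and purified (mammalian ClpP without mitochondrial signal, codon-optimized). ClpP at 1 or 0.1 μM (E. coli), 1 μM (human, mouse) or 6 μM (chlamydial ClpP1 and ClpP2) preincubated with compound or DMSO, 30 min, 32 °C, in HEPES pH 7.6/KCl/MgCl2/DTT/glycerol buffer. 20 μM FITC-casein then added. Fluorescence (ex 490/em 525 nm) read every 3 min for 3 h. At least three runs on at least two protein preparations.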

Data set [3] has as its system Escherichia coli. Put plainly: Antibacterial activity against Escherichia coli ATCC 25922 assessed as bacterial growth inhibition at 32 ug/ml measured after 16 hrs by broth microdilution method. Format: functional, organism-based. In general terms: Dilution methods test growth across graded concentrations, often in twofold steps.
Data set [4] relates to Escherichia coli. Put plainly: Antibacterial activity against Escherichia coli K12 assessed as bacterial growth inhibition at 32 ug/ml measured after 16 hrs by broth microdilution method. It is filed as functional, organism-based. The conditions noted are these: K-12. A digest of the protocol:
(§2)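 Broth microdilution in Mueller Hinton broth, triplicate. Direct colony suspension at 1.5 x 10^8 CFU/mL diluted to ~10^5 CFU/mL. Serial dilutions made from DMSO stocks at 1 mg/mL; vancomycin positive control, blank medium negative control. Incubated 16 h at optimum temperature. MIC is the lowest concentration without visible growth at 600 nm; mean of triplicate determinations.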

Another data set relates to Pseudomonas aeruginosa. The experiment in a line: Antibacterial activity against Pseudomonas aeruginosa ATCC 27853 assessed as bacterial growth inhibition at 32 ug/ml measured after 16 hrs by broth microdilution method. It is filed as functional, organism-based.
The subject of data set [5] is Chlamydia trachomatis. Put plainly: Activation of recombinant Chlamydia trachomatis Serovar LGV-L2 C-terminal 6xhis-tagged ClpP2 expressed in Escherichia coli assessed as induction of casein degradation at 0.1 to 1 uM using FITC-labelled casein as substrate pretreated with enzyme for 30 mins followed by substrate addition and measured every 3 mins for 3 hrs in absence of AAA+ chaperone by fluorescence based tecan-plate reader assay. A digest of the protocol: as §1

In data set [6] the target is ATP-dependent Clp protease proteolytic subunit (Escherichia coli (strain K12)) (UniProt P0A6G7). Put plainly: Activation of recombinant Escherichia coli ClpP assessed as induction of casein degradation at 0.1 to 1 uM using FITC-labelled casein as substrate pretreated with enzyme for 30 mins followed by substrate addition and measured every 3 mins for 3 hrs in absence of AAA+ chaperone by fluorescence based tecan-plate reader assay. A digest of the protocol:
as §1

In data set [7] the test system is Chlamydia trachomatis. Put plainly: Activation of recombinant Chlamydia trachomatis Serovar LGV-L2 C-terminal 6xhis-tagged ClpP1/ClpP2 dimer expressed in Escherichia coli assessed as induction of casein degradation at 0.1 to 1 uM using FITC-labelled casein as substrate pretreated with enzyme for 30 mins followed by substrate addition and measured every 3 mins for 3 hrs in absence of AAA+ chaperone by fluorescence based tecan-plate reader assay. A digest of the protocol: as §1

A short description of data set [8]: Activation of recombinant mouse C-terminal 6xHis-tagged ClpP expressed in Escherichia coli assessed as induction of casein degradation at 0.1 to 1 uM using FITC-labelled casein as substrate pretreated with enzyme for 30 mins followed by substrate addition and measured every 3 mins for 3 hrs in absence of AAA+ chaperone by fluorescence based tecan-plate reader assay. A digest of the protocol:
as §1

Data set [9] concerns Staphylococcus aureus. Put plainly: Antibacterial activity against Staphylococcus aureus JE2 assessed as bacterial growth inhibition at 32 ug/ml measured after 16 hrs by broth microdilution method. Format: functional, organism-based. A digest of the protocol:
as §2

A further data set deals with Candida albicans. The experiment in a line: Antifungal activity against Candida albicans ATCC 90028 assessed as fungal growth inhibition at 32 ug/ml measured after 16 hrs by broth microdilution method. Format: functional, organism-based.
The subject of another data set is Cryptococcus neoformans. Put plainly: Antifungal activity against Cryptococcus neoformans var. grubii H99 ATCC […] as fungal growth inhibition at 32 ug/ml measured after 16 hrs by broth microdilution method. The settings on record: var. grubii H99 ATCC 208821. It is filed as functional, organism-based.
A further data set has as its system Acinetobacter baumannii. The experiment in a line: Antibacterial activity against Acinetobacter baumannii ATCC 19606 assessed as bacterial growth inhibition at 32 ug/ml measured after 16 hrs by broth microdilution method. It is filed as functional, organism-based. The settings on record: ATCC 19606 = CIP 70.34 = JCM 6841.
Data set [10] has as its system Chlamydia trachomatis. Put plainly: Anti-chlamydial activity against Chlamydia trachomatis Serovar LGV-L2 infected in Hep2 cells assessed as inhibition of chlamydial inclusion at 50 ug/ml treated at 8 hrs post infection and measured at 24 hrs post-infection by immunofluorescence assay. Format: functional, organism-based. The procedure, abridged:
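HEp-2 cells infected with C. trachomatis serovar L2. Compounds at 50 μg/mL added 8 hpi; inclusion number and size assessed by immunofluorescence at 24 hpi against untreated cells. Cell morphology and viability checked by phase-contrast microscopy.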

Data set [11] can be described thus: Activation of recombinant human C-terminal 6xHis-tagged ClpP expressed in Escherichia coli assessed as induction of casein degradation at 0.1 to 1 uM using FITC-labelled casein as substrate pretreated with enzyme for 30 mins followed by substrate addition and measured every 3 mins for 3 hrs in absence of AAA+ chaperone by fluorescence based tecan-plate reader assay. A digest of the protocol: as §1

Another data set has as its system Klebsiella pneumoniae. Put plainly: Antibacterial activity against Klebsiella pneumoniae ATCC 700603 assessed as bacterial growth inhibition at 32 ug/ml measured after 16 hrs by broth microdilution method. It is filed as functional, organism-based.
Data set [12] in a line: Hepatic intrinsic clearance in human liver microsomes at 1 ug/ml measured per kg body weight up to 60 mins by LC-MS/MS analysis. Format: ADME, Microsome. The conditions noted are these: 1 h. For orientation: Liver microsomes are a subcellular fraction often used to study metabolism.
Data set [13] is described as follows: Stability of the compound in simulated gastric fluid at 50 uM and pH 1.2 at 37 degree C measured up to 120 mins by HPLC-ESI/MS analysis. The conditions noted are these: simulated gi fluid, pH 1.2, 2 h.
Data set [14] can be described thus: Half life in human liver microsomes at 1 ug/ml measured up to 60 mins by LC-MS/MS analysis. Format: ADME, Microsome. The procedure, abridged: (§3)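 Human liver microsomes (1.0 mg/mL protein) in 100 mM phosphate pH 7.4 with 10 mM MgCl2 and 2 mM NADPH, preincubated 10 min at 37 °C. Reaction started with compound at 1 μg/mL. Sampled at 0, 5, 15, 20, 30, 45 and 60 min and quenched in methanol with internal standard. Controls: no NADPH (negative), testosterone (positive). Analysed by LC-MS/MS, triplicate.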

Data set [15] concerns Escherichia coli. Put plainly: Antibacterial activity against Escherichia coli K12 assessed as bacterial death up to 256 ug/ml measured after 16 hrs by broth microdilution method. It is filed as functional, organism-based. The conditions noted are these: K-12. A digest of the protocol: as §2
A short description of data set [16]: Drug metabolism in human liver microsomes assessed as amount of drug modified at 1 ug/ml […] in presence of NADPH by LC-MS/MS analysis. It is filed as ADME, Microsome. The settings on record: read-out: Drug metabolism.
Another data set has as its system HaCaT. The experiment in a line: Cytotoxicity against immortal human HaCaT cells assessed as reduction in cell viability at 50 ug/ml after 24 hrs by CCK-8 assay. Format: cell-based. The procedure, abridged: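 HeLa 229 and HaCaT cells in DMEM with 10% FBS and 1% penicillin/streptomycin, 37 °C, 5% CO2, seeded at 5000 cells/well. Next day treated with 50 μg/mL in triplicate, with matching DMSO controls. After 24 h, CCK-8 added for 2 h; corrected absorbance read at 450 nm.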
In general terms: Formazan colour is commonly taken as a measure of viable cells.

Data set [17] can be described thus: Stability of compound in human liver microsomes at 1 ug/ml measured up to 60 mins in absence of NADPH by LC-MS/MS analysis. Format: ADME, Microsome. The settings on record: 1 h. A digest of the protocol: as §3
Data set [18] has as its system Staphylococcus aureus. Put plainly: Antibacterial activity against Staphylococcus aureus JE2 assessed as bacterial death up to 256 ug/ml measured after 16 hrs by broth microdilution method. It is filed as functional, organism-based. A digest of the protocol:
as §2

The nature of data set [19]: Stability of compound in mouse pre-heated plasma at 50 uM incubated up to 120 mins by HPLC-ESI/MS analysis. Format: ADME, cell-free. The settings on record: 2 h. A digest of the protocol:
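Compounds from 2.5 mM DMSO stocks incubated at 50 μM final in mouse plasma diluted to 80% with PBS, preheated, 37 °C, shaking. Sampled at 0, 15, 30, 60, 90 and 120 min and quenched with cold acetonitrile. Centrifuged; supernatant analysed by HPLC-ESI-MS. Peak area reported relative to time zero. Enalapril positive control; triplicate.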

A short description of data set [20]: Intrinsic clearance in human liver microsomes at 1 ug/ml measured per mg protein up to 60 mins by LC-MS/MS analysis. Format: ADME, Microsome. The procedure, abridged: as §3
Data set [21] has as its system Chlamydia trachomatis. The experiment in a line: Anti-chlamydial activity against Chlamydia trachomatis Serovar LGV-L2 infected in Hep2 cells assessed as reduction in chlamydial infectivity by measuring decrease in inclusion forming units at 50 ug/ml treated at 8 hrs post-infection and 24 hrs later re-infecting fresh Hep2 cells monolayer with infected cells and measured at 24 hrs post re-infection by immunofluorescence staining based microscopy analysis. Format: functional, organism-based. The procedure, abridged:
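HEp-2 cells in DMEM with 10% FBS, infected with C. trachomatis L2 at MOI 1. Compounds added 8 hpi in triplicate; DMSO stocks at 50 mg/mL. At 24 hpi lysates collected in sucrose storage medium, frozen at −80 °C, and used to infect fresh HEp-2 monolayers in 10-fold dilutions. After 24 h, stained with goat anti-MOMP and Alexa488 secondary. Inclusions counted in 15 fields at 20x; IFU = mean count per field corrected for dilution.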

The subject of the next data set is Haemophilus influenzae. The experiment in a line: Antimicrobial activity against Haemophilus influenzae H2192 assessed as bacterial growth inhibition measured after 18 to 20 hrs. Format: functional.
The test system of another data set is Neisseria meningitidis. Put plainly: Antimicrobial activity against Neisseria meningitidis MC58 assessed as bacterial growth inhibition measured after 18 to 20 hrs. Format: functional.

Activity calls are given as the source filed them. The calls are words filed in the database; no cut-off is given here.

Chain of ATP-dependent Clp protease proteolytic subunit (Escherichia coli (strain K12)) (P0A6G7 whole entry): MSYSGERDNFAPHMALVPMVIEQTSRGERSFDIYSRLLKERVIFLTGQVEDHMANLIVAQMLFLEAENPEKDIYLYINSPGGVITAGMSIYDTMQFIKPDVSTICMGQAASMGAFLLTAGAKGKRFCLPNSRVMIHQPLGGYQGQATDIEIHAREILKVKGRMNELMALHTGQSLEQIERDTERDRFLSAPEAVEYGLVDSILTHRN

As for `CC(C)(C(=O)NCCCc1ccccc1)S(=O)(=O)c1ccccc1`, the inhibition result in the data set on Staphylococcus aureus [1], in the data set on Escherichia coli [3], with Escherichia coli [4], with Pseudomonas aeruginosa, in the data set with Staphylococcus aureus [9] and in the data set on Candida albicans was “inactive” in each case. Further, the inhibition entry in the data set on Cryptococcus neoformans, in the data set with Acinetobacter baumannii, in the data set on Chlamydia trachomatis [10] and with Klebsiella pneumoniae was “inactive” each time. Moreover, the outcome with Chlamydia trachomatis [2], with Chlamydia trachomatis [5] and with Chlamydia trachomatis [7] was Active. For the same compound, in data set [6], the outcome was inactive. Also, the Activity entry in [8] and in data set [11] was “Not Active” throughout.

By half-life is commonly meant how long it takes for the measured level to halve. Regarding `CC(C)(C(=O)N1CCN(c2ccc(Cl)c(Cl)c2)CC1)S(=O)(=O)c1ccc(C(F)(F)F)cn1`, the inhibition result in the data set with Staphylococcus aureus [1], with Escherichia coli [3], with Escherichia coli [4], in the data set with Pseudomonas aeruginosa, with Staphylococcus aureus [9] and with Candida albicans was “inactive” in each case. Also, the inhibition entry with Cryptococcus neoformans, in the data set on Acinetobacter baumannii and in the data set on Klebsiella pneumoniae was “inactive” throughout. The compound also showed a CLH in data set [12] of 874 mL/min/kg. Moreover, the Stability entry in data set [13], in data set [17] and in [19] was “Stable” in each case. Also, the half-life at 1 ug/ml in data set [14] (liver microsomes) came out at 6.25 min. The result in the data set on Escherichia coli [15] and with Staphylococcus aureus [18] was inactive. The metabolised at 10 min, 1 ug/ml in data set [16] is 90%. For the same compound, in the data set on HaCaT, the Activity result is on record as “Non-Toxic”. Further, the inhibition result with Chlamydia trachomatis [10] and in the data set with Chlamydia trachomatis [21] was “Active” in each case. For the same compound, the microsomal CLint at 1 ug/ml in [20] (liver microsomes, read-out: CLH) amounted to 112 µL/min/mg.

In the case of `CC(C)(C(=O)NCCOc1ccccc1)S(=O)(=O)c1ccc(C(F)(F)F)cn1`, the inhibition result in the data set on Staphylococcus aureus [1], in the data set on Escherichia coli [3], in the data set on Escherichia coli [4], in the data set with Pseudomonas aeruginosa, with Staphylococcus aureus [9] and in the data set with Candida albicans was “inactive” in each case. The inhibition result in the data set on Cryptococcus neoformans, with Acinetobacter baumannii and with Klebsiella pneumoniae was “inactive” in each case. In data set [12], the CLH is 1460 mL/min/kg. Besides, the t1/2 in [14] (microsomes, 1 h) is 3.73 min. The result with Escherichia coli [15] and in the data set on Staphylococcus aureus [18] was inactive. Moreover, the metabolised at 10 min, 1 ug/ml in [16] came to 90%. Moreover, in data set [17], the Stability result was “Stable”. Besides, the inhibition result in the data set on Chlamydia trachomatis [10] and in the data set on Chlamydia trachomatis [21] was “Active” each time. The compound also had a microsomal intrinsic clearance in data set [20] (microsomes, 1 h) of 185.6 µL/min.

`CC(C)(C(=O)NCCSc1ccccc1Cl)S(=O)(=O)c1ccc(C(F)(F)F)cn1`: the Activity in the data set with Haemophilus influenzae came out at 32 µg/mL; in the data set with Neisseria meningitidis, 64 µg/mL. Also, in the data set on Chlamydia trachomatis [10], the inhibition entry is “Active”.
